The record followed here is PubChem BioAssay AID465 (The Scripps Research Institute Molecular Screening Center, 2006).

About 130 (0.21%) of roughly 62,000 compounds were called active. The list comes from a sample in which actives are over-represented; it also holds similar structures and randomly drawn compounds. A number with no mark means an inactive call.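 How the source made its calls: active means inhibition above the mean of all tested compounds plus 3 SD (cut at about 40% in these data); inactive means the rest.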

A short description of this test: inhibitors of PMA/ionomycin-induced NF-kB reporter, primary screen, antigen receptor NF-kB inhibitor project, cell-based, HEK-293 luciferase reporter, luminescence (AID 465).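 Further: 0% = stimulated DMSO wells and 100% = 10 µM reference inhibitor 5653914.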 The note with it: HEK-293 NF-kB luciferase reporter, at 3 µM, stronger effect = higher value. The gist of the method:
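Timing: 1 h pretreatment, 16 h stimulation, 37 °C; system: HEK-293 cells with stable firefly luciferase reporter driven by four HIV NF-kB elements; doses: 3 µM once, 0.30% DMSO; measured by: luciferase luminescence; control set: DMSO and 10 µM reference inhibitor; repeats: single test; reagent: PMA plus ionomycin mix as NF-kB-activating stimulus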
(A reporter such as luciferase makes a cellular process visible.)
Usually inhibition stands for the relative decrease from the control value, in per cent. Turning to `Cc1ccccc1CSCC(=O)NC(=O)NC(C)(C)C`, the inhibition was -1.2%.
Under `O=C(CCn1c(=O)oc2ccccc21)Nc1ccon1` stands 6.5%.
With `COc1cccc(N(CC(=O)Nc2cccc(F)c2)S(C)(=O)=O)c1`, the inhibition was 22.4%.
For the compound `CCOC(=O)N1CCC(NC(=O)Cn2cc3c(n2)CCCCC3)CC1`, the inhibition was 17.8%.
Under `Nc1ccc(-n2nncc2-c2ccco2)cc1` stands 4%; under `CC(=O)Nc1ccc(NS(=O)(=O)c2cc(C)sc2C)cc1`, 11.3%; under `Cc1cc(C(=O)OCC(=O)NCc2ccco2)c(C)n1-c1ccccc1`, 41.7% (active).
Take `CC1=CC(C)(C)N(C(=O)CSc2nccn2C)c2cc(C)ccc21`: the inhibition is 0%.
As for `O=C(NCCCN1CCN(C2CCCCC2)CC1)Nc1ccccc1C(F)(F)F`, the inhibition was 7.8%.
Consider `Cc1ccc(C)n1-c1ccncc1`, for which the inhibition is 4.5%.
Under `CCCn1c(SCC(=O)Nc2cccc(C(=O)OCC)c2)nnc1-c1ccoc1C` stands -4.2%; under `CCCN1C2=C(C(=O)CCC2)C(c2ccc(O)c(Br)c2)C2=C1CCCC2=O`, -2.4%; under `Cc1ccsc1C(=O)OCC(=O)c1cc(C)n(CC2CCCO2)c1C` (stereo not drawn), 55.2% (active).
The result for `CCN(CC)S(=O)(=O)c1cc(C(=O)Nc2ccccn2)ccc1C` reads -11.3%; that for `COc1ccccc1NC(=O)CN1CCN(S(=O)(=O)c2ccc(Br)cc2)CC1`, 4.2%.
Under `CCCC(NC(=O)c1ccccc1)c1nc2ccccc2n1Cc1ccc(C(=O)OC)o1` (stereo not drawn) stands 17.4%; under `O=C(CN1CCN(C(=O)c2ccco2)CC1)Nc1ccc(Cl)c(C(F)(F)F)c1`, 3.2%.
As to `CCN(CC)CCNC(=O)Cn1cnc2sc(C)c(S(=O)(=O)N3CCOCC3)c2c1=O`, the inhibition was 4.3%.
The result for `Cc1cccc(-n2c(N)c(C(=O)N3CCN(C)CC3)sc2=S)c1` reads 8.2%; that for `O=c1cccc(-c2ccc(Br)cc2)o1`, 10.6%.
For the compound `O=C(Nn1cnc2ccccc2c1=O)c1ccc(F)cc1Cl`, the inhibition is -16.4%.
The result for `O=C1NC(Nc2nc3ccccc3s2)(C(F)(F)F)C(=O)N1C1CCCCC1` (stereo not drawn) reads 50.1% (active); that for `Cc1ccc(C)c(S(=O)(=O)N2CC(=O)Nc3ccccc32)c1`, 13.2%.
The result for `Cc1cc(=O)oc(C)c1C(=O)NCc1ccc(F)cc1` reads 4.5%; that for `CS(=O)(=O)N1CCN(C(=O)Cc2ccccc2)CC1`, 5.7%; that for `O=C(Nc1c(C(=O)N2CCCCC2)cnn1-c1ccccc1)c1ccco1`, -3.8%.
The result for `CC(C)CCn1c(CN(C)Cc2ccccc2)nc2c1c(=O)n(C)c(=O)n2C` reads 10.4%; that for `O=C(C(NS(=O)(=O)c1cccc2nsnc12)c1ccccc1)N1CCN(c2ccccn2)CC1` (stereo not drawn), 10.9%.
Consider `Cc1noc(/C=C/N(C)C)c1S(=O)(=O)N1CCCC(C(=O)NCc2ccco2)C1` (stereo not drawn), for which the inhibition is 5%.
As for `CC(=O)N1CCN(c2ccc(NCc3ccc(C(C)C)cc3)cc2)CC1`, the inhibition was -0.9%.
With `CC(Sc1nncn1C)C(=O)Nc1ccccc1-c1ccccc1` (stereo not drawn), the inhibition is 14.4%.
Under `Cc1nc2ccc(S(=O)(=O)NCC(=O)O)cc2s1` stands -0.6%; under `COc1cc(OC)cc(C(=O)Nc2ncc3c(n2)CC(C)(C)CC3=O)c1`, 18.8%.
For `O=C(CN1C(=O)c2ccccc2S1(=O)=O)N1CCc2ccccc21`, the inhibition is 59% (active).
Turning to `CCOC(=O)Cc1csc(NC(=O)CN(C)S(=O)(=O)c2ccc3c(c2)CCC(=O)N3)n1`, the inhibition is 0.2%.
The result for `O=C(NCCCCO)C(F)(F)C(F)(F)C(F)(F)C(=O)NCCCCO` reads 13.3%; that for `CCNC(=O)CCc1nc(-c2ccc(C(C)(C)C)cc2)no1`, 79.1% (active); that for `Cc1nnc(SCC(=O)N(C(C)C)C(C)C)nc1C`, 6.1%.
As to `COc1ccc(N=Cc2c(O)[nH]c3ccccc23)cc1OC`, the inhibition was -16.7%.
For the compound `O=C(CSC1=NCCS1)Nc1nc(-c2ccccc2)cs1`, the inhibition was -2.2%.
Under `O=C(CN1C2CCC1CC(NC(=O)C1CC1)C2)NCc1ccccc1` (stereo not drawn) stands 7.7%; under `O=C(Cc1cccs1)N1CCCC(c2nc(-c3ccc(S(=O)(=O)N4CCCC4)cc3)no2)C1` (stereo not drawn), 6.1%; under `COCc1[nH]nc2c1C(C1C=CCCC1)C(C#N)=C(N)O2` (stereo not drawn), -9.1%.
Turning to `CCN(CC)S(=O)(=O)c1ccc2nc(COC(=O)c3n[nH]c4ccccc34)[nH]c2c1`, the inhibition is 12.4%.
Under `C=CCc1cccc2cc(C(=O)N3CCN(C(=O)OCC)CC3)c(=O)oc12` stands -6.7%; under `Cn1c(=O)n(C)c2cc(C(=O)Nc3ccc4c(c3)OCO4)ccc21`, 40.7% (active); under `O=C(O)CCC(=O)Nc1ccc(N2CCOCC2)cc1`, 7.6%.
As for `Cc1ccc(-c2noc(CCC(=O)Nc3ccccc3N3CCN(C)CC3)n2)cc1`, the inhibition was -2%.
Under `CCOc1ccc(OCc2ccc(C(=O)Nc3cccc(C)n3)o2)cc1` stands -17.7%; under `CCOC(=O)N1CCN(C(=O)CN(c2ccc(C)c(C)c2)S(=O)(=O)c2ccccc2)CC1`, 10.2%.
The result for `COc1cccc(NC(=O)Cn2cnc3sc(C)c(S(=O)(=O)N4CCN(C)CC4)c3c2=O)c1` reads 11.9%; that for `Cn1nnnc1SCC(=O)N1CCN(Cc2ccccc2)CC1`, 10.7%.
On to `Cc1ccnc(N2CCN(C(=O)CSc3nc4ccccc4nc3N3CCCCC3)CC2)c1`, for which the inhibition is 5.5%.
The result for `CCCC(=O)Nc1nnc(CC(=O)OCC)s1` reads 9.9%; that for `COC(=O)c1ccc2c(=O)n(CC3CCCO3)c(=S)[nH]c2c1` (stereo not drawn), 12.2%; that for `CCCC(CCC(=O)OC)(C(=O)OCC)c1csc(N)n1` (stereo not drawn), 2.1%.
For `Cc1cc(=O)n2c3c(cccc13)CCC2`, the inhibition was 7.5%.
On to `O=S(=O)(NCc1cccnc1)c1ccc(Br)s1`, for which the inhibition was 10.6%.
Under `CCC(=O)Nc1cccc(NC(=O)CSc2nnc(-c3ccc(NS(C)(=O)=O)cc3)n2C)c1` stands 1.5%.
The result for `Cc1cccc2cc(CN(Cc3cccs3)C(c3nnnn3C3CCCC3)C(C)C)c(=O)[nH]c12` (stereo not drawn) reads 42% (active); that for `Cc1cccc(NC(=O)c2ccc3ccccc3n2)n1`, -33.4%.
The result for `CCCCNc1nc2ccccc2nc1NS(=O)(=O)c1cccs1` reads 3.3%; that for `COCCCN1C(=O)C(=O)/C(=C(/O)c2ccc3c(c2)CC(C)O3)C1c1cccnc1` (stereo not drawn), 7.3%; that for `CC(=O)OC(C(=O)NCCc1ccccc1)c1cccnc1` (stereo not drawn), 15.3%.
On to `CCOC(=O)CNC(=O)c1nn(-c2cccc(OC)c2)c(=O)c2ccccc12`, for which the inhibition was 5.1%.
On to `CC(Sc1nncs1)C(=O)NCc1ccc2c(c1)OCO2` (stereo not drawn), for which the inhibition is -5.2%.
Take `O=S(N1CCCCCC1)C12CC3CC(CC(C3)C1)C2` (stereo not drawn): the inhibition is 19.1%.
As for `CC(CCO)Nc1nc2c([nH]1)c(=O)n(C)c(=O)n2C` (stereo not drawn), the inhibition is 22.2%.
Under `O=C(Nc1cnccn1)c1cccnc1` stands 14.9%; under `CCC(c1nnnn1C1CCCC1)N(Cc1cccs1)Cc1cc2cccc(C)c2[nH]c1=O` (stereo not drawn), 1.1%.
In the case of `O=C(O)c1cccc2c1C(=O)N(C1CCCCC1)C2`, the inhibition was 8.4%.
Under `CCN(CC)CCCN1C(=O)C(=O)/C(=C(/O)c2c(C)nc3ccccn23)C1c1ccc(C)o1` (stereo not drawn) stands 13.6%.
`CNC(=O)c1nnn(-c2ccccc2)c1C(=O)NC`: the inhibition is 14%.
In the case of `COc1cccc(NS(=O)(=O)c2ccc3[nH]cc(C(=O)NCCCOC(C)C)c(=O)c3c2)c1`, the inhibition was 9%.
`Cc1ccnc(N2CCC(C(=O)NC3CCCCCC3)CC2)n1`: the inhibition was 11.5%.
On to `O=C(c1cccc(C(=O)N2CCc3ccccc32)n1)N1CCc2ccccc21`, for which the inhibition is 1.5%.
Regarding `COc1ccc(-c2nnc(SC(=O)N3c4ccccc4Sc4ccccc43)o2)cc1`, the inhibition was 9.5%.
For `CC(=O)Nc1cc(C(=O)O)ccc1S(=O)(=O)c1ccc(Cl)cc1`, the inhibition is 15%.
For the compound `NC(=O)C1CC=CCC1C(=O)OCC(Cl)=C(Cl)Cl` (stereo not drawn), the inhibition was 0.1%.
The result for `CC(C)(C)NC(=O)Cn1nnc(-c2ccccc2Cl)n1` reads -10.7%.
The result for `CC1CCCCC1NC(=O)CCS(=O)(=O)c1cccc2nonc12` (stereo not drawn) reads 10.9%.
The result for `O=C(c1ccc2c(c1)OCCO2)C1CCN(S(=O)(=O)c2cccc(F)c2)CC1` reads 6.7%; that for `Cc1ccn2cc(C(=O)NC3CCN(Cc4ccccc4)CC3)nc2c1`, 6.4%; that for `COc1cc(Cl)c(C)cc1NC(=O)CSc1nnc(-c2ccco2)n1CC(C)C`, 14.8%.
In the case of `COc1ccc(CCn2c(=N)c(C(=O)NCc3ccco3)cc3c(=O)n4cccc(C)c4nc32)cc1`, the inhibition was 7.9%.
Consider `CCOCCc1c(O)nc(SCC(=O)NCc2ccco2)[nH]c1=O`, for which the inhibition was 2.4%.
Under `COCCNC(=O)CN(C(=O)CCC(=O)Nc1cc(C)on1)c1ccc(C)cc1C` stands 1.1%; under `CCCCOc1ccc(-c2ncc(C(=O)OCC)c(N)n2)cc1`, 5.2%.
As to `O=S(=O)(/C=C/c1ccccc1)NCCc1ccccn1`, the inhibition was 3.3%.
As for `CCCCCN(C(=O)NC(=O)Nc1ccccc1OC)S(C)(=O)=O`, the inhibition was 7.9%.
Under `O=C(Cc1nn[nH]n1)NCCC1=CCCCC1` stands 4.2%; under `COC(=O)c1ccc(NC(=O)CN(c2ccc(C)cc2)S(=O)(=O)c2c(C)n[nH]c2C)cc1`, 21.2%.
For the compound `CCOC(=O)CSc1nncc2ccc(OC)c(OC)c12`, the inhibition is 2%.
Under `Cc1nc2c(-c3ccc(F)cc3)c(C)nn2c(C)c1CCC(=O)N1CCN(c2ccccn2)CC1` stands 0.2%.
The result for `O=C(COC(=O)C12CC3CC(CC(C3)C1)C2)NCc1ccco1` reads 3.7%.
Under `Cc1ccc(-c2noc(CCC(N)=O)n2)cc1` stands 19.8%.
In the case of `CCOC(=O)c1cc(C)sc1NC(=O)C1CCC1`, the inhibition was 0.1%.
Under `CC1C(c2ccccc2)=[N+]([O-])C2(CCCC2)N1O` (stereo not drawn) stands 5.7%.
